The subject of one test is LR. The experiment in a line: (§1) Antiproliferative activity against human LR cells incubated for 72 hrs by Celltiter-Glo assay. Format: functional, cell-based. The method, boiled down: (§2)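 Cells treated with 0, 0.01, 0.03, 0.1, 0.3 and 1 μM of compound for 72 h. Viability read by CellTiter-Glo luminescence. IC50 taken from the dose–response curves. LR cells are LDK378-resistant. A549 and H460 carry co-occurring KRAS and KEAP1 mutations, and H358 carries a KRAS mutation only.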

Test [1] addresses T1, Glutaminase kidney isoform, mitochondrial (Homo sapiens, UniProt O94925).
T1 sequence (O94925 whole entry): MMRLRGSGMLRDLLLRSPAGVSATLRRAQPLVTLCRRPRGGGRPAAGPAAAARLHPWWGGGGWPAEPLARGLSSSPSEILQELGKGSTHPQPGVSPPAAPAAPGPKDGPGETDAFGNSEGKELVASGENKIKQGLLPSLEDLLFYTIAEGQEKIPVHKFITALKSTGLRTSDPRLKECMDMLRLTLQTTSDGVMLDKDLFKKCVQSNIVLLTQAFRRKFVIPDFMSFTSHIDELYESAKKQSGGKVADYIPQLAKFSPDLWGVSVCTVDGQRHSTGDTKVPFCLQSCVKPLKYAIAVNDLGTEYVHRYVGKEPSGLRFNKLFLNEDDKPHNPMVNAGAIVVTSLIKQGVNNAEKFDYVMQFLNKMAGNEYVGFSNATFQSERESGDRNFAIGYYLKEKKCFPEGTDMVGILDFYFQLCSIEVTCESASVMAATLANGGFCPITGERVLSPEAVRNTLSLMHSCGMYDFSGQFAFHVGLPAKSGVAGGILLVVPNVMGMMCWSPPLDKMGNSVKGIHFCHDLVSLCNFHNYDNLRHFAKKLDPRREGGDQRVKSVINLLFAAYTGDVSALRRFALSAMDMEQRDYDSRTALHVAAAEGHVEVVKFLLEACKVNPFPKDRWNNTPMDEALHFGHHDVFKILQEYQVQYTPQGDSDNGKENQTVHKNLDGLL
As to the kind of experiment: Inhibition of GLS1 (unknown origin).

Another test has as its system NCI-H460. As to the kind of experiment: Antiproliferative activity against human NCI-H460 cells incubated for 72 hrs by Celltiter-Glo assay. Format: functional, cell-based. As to conditions: NCI-H460, 72 h. The method, boiled down: as §2
Test [2] can be described thus: as §1. Format: functional, cell-based. The method, boiled down:
as §2

The test system of a further test is NCI-H358. As to the kind of experiment: Antiproliferative activity against human NCI-H358 cells incubated for 72 hrs by Celltiter-Glo assay. Format: functional, cell-based. Particulars: NCI-H358, 72 h. The method in brief: as §2
For a further test, the system named is A549. As to the kind of experiment: Antiproliferative activity against human A549 cells incubated for 72 hrs by Celltiter-Glo assay. Format: functional, cell-based. As to conditions: A549, 72 h. The method in brief:
as §2

As to `O=C1Cc2cccc(c2)OCCOCCOc2cccc(c2)CC(=O)Nc2nnc(s2)CCCCc2ccc(nn2)N1`, the Activity entry in the test with LR is “Dose-Dependent Effect”. In test [1], this compound yielded an IC50 of 400 nM.
On the same counts, the results for `O=C1Cc2cccc(c2)OCCOCCOc2cccc(c2)CC(=O)Nc2ccc(nn2)CCCCc2ccc(nn2)N1` are “Dose-Dependent Effect” and 430 nM.
Consider `O=C1Cc2cccc(c2)OCCOCCOc2cccc(c2)CC(=O)NC2=NN=C(CCCC3=NN=C(N1)S3)S2`, for which the IC50 in test [1] was 4000 nM.
For the compound `O=C1Cc2cccc(c2)OCCCCCCCOc2cccc(c2)CC(=O)Nc2nnc(s2)CCCCc2ccc(nn2)N1`, the midpoint of inhibition in test [1], the IC50, lay at 3000 nM.
Take `O=C1Cc2cccc(c2)OCCCOCCCOc2cccc(c2)CC(=O)Nc2ccc(nn2)CCCCc2ccc(nn2)N1`: the concentration for half-maximal inhibition (IC50) with NCI-H460 was 88 nM; in test [2] it was below 100 nM; with NCI-H358, above 1000 nM; in test [1], 310 nM; with A549, 95 nM. Also, the Activity result in the test with LR was “Dose-Dependent Effect”.
`O=C1Cc2cccc(c2)OCCOc2cccc(c2)CC(=O)NC2=NN=C(CCCCC3=NN=C(N1)S3)S2` gave an IC50 in test [1] of 980 nM.
In turn, `O=C1Cc2cccc(c2)OCCOCCOCCOCCOc2cccc(c2)CC(=O)NC2=NN=C(CCCCC3=NN=C(N1)S3)S2` returned a 50% inhibitory concentration (IC50) in test [1] of 4000 nM.
Take `O=C1Cc2cccc(c2)OCCOc2cccc(c2)CC(=O)Nc2ccc(nn2)CCCCc2ccc(nn2)N1`: the Activity result in the test with LR is “Dose-Dependent Effect”. Inhibition in test [1] was half-maximal at 180 nM (IC50).
With `O=C1Cc2cccc(c2)OCCCOCCCOc2cccc(c2)CC(=O)Nc2nnc(s2)CCCCc2ccc(nn2)N1`, the IC50 in test [1] was 800 nM.
With `O=C(Cc1cccc(OC(F)(F)F)c1)Nc1ccc(CCCCc2nnc(NC(=O)Cc3ccccn3)s2)nn1`, the half-inhibitory concentration (IC50) is 36 nM in the test with NCI-H460, below 100 nM in test [2], above 1000 nM in the test with NCI-H358 and 26 nM with A549. Further, the Activity entry with LR is “Dose-Dependent Effect”.
With `O=C1Cc2cccc(c2)OCCCCCOc2cccc(c2)CC(=O)Nc2nnc(s2)CCCCc2ccc(nn2)N1`, half-maximal inhibition in test [1] (IC50) required 1000 nM.
In test [1], `O=C1Cc2cccc(c2)OCCOCCOc2cccc(c2)CC(=O)NC2=NN=C(CCCCCC3=NN=C(N1)S3)S2` came in with a 50% inhibitory concentration (IC50) of 10000 nM.
Same read-out and setting: the result for `O=C1Cc2ccc(cc2)OCCOCCOCCOc2cccc(c2)CC(=O)Nc2nnc(s2)CCCCc2nnc(s2)N1` reads 3000 nM; that for `O=C1Cc2cccc(c2)OCCOCCOc2cccc(c2)CC(=O)NC2=NN=C(CCCCC3=NN=C(N1)S3)S2`, 2000 nM.

For the origin of these results see ChEMBL document CHEMBL5223110, “Novel allosteric glutaminase 1 inhibitors with macrocyclic structure activity relationship analysis” (Bioorg Med Chem Lett, 2022).
